Where “and” joins values, the source holds several entries; their conditions need not be identical. Identical values can stand only once. Like-named read-outs stand apart in the source and are kept apart here.
Experiments:
[1] = tested on: T. b. brucei 427 bloodstream trypanosomes; assay: T. b. brucei growth inhibition assay; format: cell-based, Trypanosoma brucei brucei; settings: for IC50: read-out: T. b. brucei IC50; for IC90: in Homo sapiens, read-out: T. b. brucei IC90; for T. b. brucei SI (Selectivity Index): mammalian cell IC50/T. brucei IC50
[2] = tested on: asexual-stage P. falciparum; assay: P. falciparum asexual-stage growth inhibition, line not specified or both lines; format: cell-based, Plasmodium falciparum; settings: for IC50 / IC90: Plasmodium falciparum; for IC50: 3D7|DD2, read-out: IC50 against 3D7 and Dd2 P. falciparum lines; for IC90: in Homo sapiens, read-out: P. falciparum IC90; for P. falciparum SI (Selectivity Index): mammalian cell IC50/P. falciparum IC50, larger values indicate greater parasite selectivity
[3] = tested on: Neonatal foreskin fibroblast (NFF) cells; assay: NFF cytotoxicity assay; format: cell-based; settings: Homo sapiens, 72 h, read-out: Mammalian cell IC50 NFF
P. falciparum Dd2 = assay: P. falciparum growth inhibition assay, [3H] hypoxanthine incorporation, Dd2 line; format: cell-based; settings: Plasmodium falciparum, DD2, read-out: P. falciparum IC50 Dd2
[4] = tested on: sexual stage P. falciparum gametocytes; settings: ref Sun et al., 2014, cited from earlier work; for IC50: read-out: Sexual stage P. falciparum gametocytes IC50
recombinant PfHDAC1 = molecular target: T1, recombinant PfHDAC1 (Plasmodium falciparum, UniProt Q7K6A1); assay: Deacetylase activity assay, recombinant PfHDAC1; format: biochemical; settings: mean (±SD) of two independent assays; for inhibition at 1 µM: read-out: PfHDAC1 % inhibition at 1 μM, 1 μM
T1 sequence (Q7K6A1 1-449): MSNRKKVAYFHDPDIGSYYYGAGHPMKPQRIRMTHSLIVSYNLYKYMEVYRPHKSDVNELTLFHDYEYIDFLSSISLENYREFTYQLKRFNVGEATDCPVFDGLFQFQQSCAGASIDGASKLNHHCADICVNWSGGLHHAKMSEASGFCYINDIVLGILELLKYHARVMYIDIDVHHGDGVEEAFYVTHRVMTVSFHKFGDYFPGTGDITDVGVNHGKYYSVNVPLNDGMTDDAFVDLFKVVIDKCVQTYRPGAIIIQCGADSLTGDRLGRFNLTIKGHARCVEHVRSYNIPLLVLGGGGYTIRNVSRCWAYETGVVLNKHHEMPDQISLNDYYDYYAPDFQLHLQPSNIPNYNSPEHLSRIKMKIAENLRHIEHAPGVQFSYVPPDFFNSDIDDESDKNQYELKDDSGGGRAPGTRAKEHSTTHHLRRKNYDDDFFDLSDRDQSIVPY
Method in brief: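 Recombinant PfHDAC1 (32 ng/ml) was incubated with test compound or control at 1 μM, or with vehicle (0.5% DMSO). Ac-RGK(Ac)-AMC fluorogenic substrate was added for 1 h at 37 °C, then activator solution for 10 min at room temperature. Fluorescence (ex 350–380/em 440–460 nm) was read within 60 min. Percent inhibition was calculated versus DMSO controls from two independent assays, each in duplicate.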

HEK293 cells = assay: HEK293 cytotoxicity assay; format: cell-based; settings: read-out: Mammalian cell IC50 HEK 293
P. falciparum 3D7 = assay: microbe, parasite or virus in culture; format: cell-based; settings: Plasmodium falciparum, 3D7, read-out: P. falciparum IC50 3D7
[5] = tested on: tetra-acetylated histone H4 in P. falciparum 3D7 trophozoites; assay: Protein hyperacetylation assay, Western blot, anti-tetra-acetyl histone H4; format: cell-based, Plasmodium falciparum; settings: 3× IC50, 3 h; for Hyperacetylation, anti-(tetra) acetyl H4 antibody (words): vs vehicle control
Method in brief: (§1)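 Synchronous trophozoite-stage 3D7-infected erythrocytes (3–5% parasitemia, 5% haematocrit) were exposed for 3 h, with controls of 0.05% DMSO vehicle, chloroquine and a reference HDAC inhibitor. Lysis used 0.15% saponin, then PBS washes, SDS-PAGE and PVDF blotting. Rabbit primaries ran overnight at 4 °C: tetra-acetyl H4 1:2000, H3K9 1:1000, H3 N-terminus 1:500. Membranes were stripped at pH 2 and reprobed with anti-RAP2. Densitometry was RAP2-normalised and expressed as fold change vs vehicle (=1).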

[6] = tested on: acetyl histone H3 lysine 9 in P. falciparum 3D7 trophozoites; assay: Protein hyperacetylation assay, Western blot, anti-acetyl histone H3 lysine 9; format: cell-based, Plasmodium falciparum; settings: 3× IC50, 3 h
Method in brief: as §1

T. b. brucei = settings: read-out: T. b. brucei growth IC50; ref Carrillo et al., 2015; cited from earlier work
late stage gametocytes = settings: read-out: Late stage gametocytes IC50; ref Trenholme et al., 2014; cited from earlier work
early stage gametocytes = settings: read-out: Early stage gametocytes IC50; ref Trenholme et al., 2014; cited from earlier work
P. falciparum = settings: read-out: P. falciparum in vitro growth IC50; ref Patel et al., 2009; cited from earlier work
[7] = tested on: acetyl histone H3 N-terminus in P. falciparum 3D7 trophozoites; assay: Protein hyperacetylation assay, Western blot, anti-acetyl histone H3 N-terminus; format: cell-based, Plasmodium falciparum; settings: 3× IC50, 3 h
Method in brief: as §1

[8] = HEK293 cytotoxicity assay; format: cell-based; settings: human, HEK293 cells

Structure (SMILES)	IC50 ([1]; Trypanosoma brucei, 48 h)	IC90 ([1]; Trypanosoma brucei)	T. b. brucei SI (Selectivity Index) [1]	IC90 [2]	P. falciparum SI (Selectivity Index) [2]	IC50 [3]	IC50 (P. falciparum Dd2)	inhibition at 1 µM (recombinant PfHDAC1)	IC50 (HEK293 cells; Homo sapiens, HEK293, 48 h)	IC50 (P. falciparum 3D7)	Hyperacetylation, anti-(tetra) acetyl H4 antibody (words) [5]	Times less active against T.b. brucei than P. falciparum [1]	further results
C/C=C1\NC(=O)[C@H]2CSSCC/C=C/[C@H](CC(=O)N[C@H](C(C)C)C(=O)N2)OC(=O)[C@H](C(C)C)NC1=O [Romidepsin, romidepsin]	35 nM	100 nM	<1	180 nM	<1	1 nM	130 nM	48.3 ± 39.3%	< 5 nM	90 nM	caused hyperacetylation	–	IC50 [2]: < 200 nM; IC50 [4]: 640 nM; Selectivity for gametocytes compared to the mammalian cell line HepG2 [4]: > 10 fold; Fold increase in hyperacetylation, anti-histone H3 lysine 9 antibody ([6]; vs vehicle control): 5–6 fold
O=C(/C=C/c1cccc(S(=O)(=O)Nc2ccccc2)c1)NO [Belinostat, belinostat]	2610 nM	3640 nM	<1	120 nM	11–40	2370 nM	130 nM	78.5 ± 4.7%	1420 nM	60 nM	caused hyperacetylation	~100 times	IC50 [2]: < 200 nM; Fold increase in acetylation signal, anti-(tetra) acetyl H4 antibody ([5]; relative density vs DMSO control, normalised to RAP2): > 1.3 fold; IC50 (T. b. brucei): 2200 nM
CCN(CC)CCCC(C)Nc1ccnc2cc(Cl)ccc12 (stereo not drawn) [Chloroquine, chloroquine]	9920 nM	–	5	–	612–4893	48900 nM	80 nM	–	–	10 nM	did not result in hyperacetylation	–	–
CC(/C=C/C(=O)NO)=C\[C@@H](C)C(=O)c1ccc(N(C)C)cc1 [TSA, trichostatin A]	–	–	–	–	–	–	–	–	–	–	–	–	IC50 (late stage gametocytes): 70 nM; PfHDAC1 % inhibition at 1 μM (recombinant PfHDAC1; 1 μM): ~100% and 98.9 ± 1.5%; IC50 (early stage gametocytes): 90 nM
Cc1[nH]c2ccccc2c1CCNCc1ccc(/C=C/C(=O)NO)cc1 [Panobinostat, panobinostat]	1690 nM	3280 nM	–	10 nM	–	70 nM	30 nM	~100%	–	10 nM	did not increase acetylation	~100 times	IC50 [4]: 940 nM; IC50 (P. falciparum): ~20 nM; Hyperacetylation, anti-(tetra) acetyl H4 antibody (words) ([5]; listed as panobinostat): did not result in hyperacetylation; Hyperacetylation, anti-histone H3 N-terminus antibody [7]: did not increase acetylation; Hyperacetylation, anti-histone H3 lysine 9 antibody [6]: cause hyperacetylation; IC50 (T. b. brucei): 1600 nM
O=C(CCCCCCC(=O)Nc1ccccc1)NO [Vorinostat, suberoylanilide hydroxamic acid]	–	18700 nM	–	–	–	–	–	59.8 ± 12.7%	–	–	–	~100 times	IC50 (late stage gametocytes): 810 nM
COc1ccc(C[C@H](N)C(=O)N[C@H]2[C@@H](O)[C@H](n3cnc4c(N(C)C)ncnc43)O[C@@H]2CO)cc1 [Puromycin, puromycin]	–	–	–	–	–	–	–	–	–	–	–	–	IC50 at 48 h [8]: 797 nM
CC(=O)NCC(=O)O.CC(=O)NCC(=O)O.N=C(N)c1ccc(N=NNc2ccc(C(=N)N)cc2)cc1 [Diminazene aceturate, diminazene aceturate]	–	–	>617	–	–	–	–	–	–	–	–	–	IC50 ([1]; 427 bloodstream form, 48 h exposure): 60 nM; IC50 (HEK293 cells; 48 h exposure, resazurin): > 37000 nM
N=C(N)c1ccc(OCCCCCOc2ccc(C(=N)N)cc2)cc1 [Pentamidine]	4 nM	–	>173	–	–	–	–	–	> 690 nM	–	–	–	–

Reference: publication PMC4506969 (International Journal for Parasitology: Drugs and Drug …, 2015)
